# Measured values as given in ChEMBL document CHEMBL3526029, “Disposition and metabolism of GSK2251052 in humans: a novel boron-containing antibiotic” (Drug Metab Dispos, 2013).
# Key:
# Blood [1] = assay: AUC (0 to t) in healthy human whole blood assessed as radioactivity at 1500 mg, iv infusion for 1 hr as single dose; assay type: ADME, organism-based; conditions: in vivo
# Procedure, shortened: (§1)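 Six fasted healthy men received 1500 mg [14C]GSK2251052 as a 1-h i.v. infusion. Blood and plasma were sampled from predose to 336 h after infusion start. Radioactivity was counted by LSC; plasma below 870 ng eq/ml was reanalysed by accelerator MS, with predose background subtracted. Noncompartmental analysis used actual sampling times, linear-up/log-down trapezoids and CL = dose/AUC(0-∞).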
# Blood [2] = assay: AUC (0 to infinity) in healthy human whole blood assessed as radioactivity at 1500 mg, iv infusion for 1 hr as single dose; assay type: ADME, organism-based; design: dose 1500 mg, route intravenous, time infinity; conditions: in vivo; procedure, shortened: as §1
# [3] = Drug recovery in healthy human urine at 1500 mg, iv infusion for 1 hr as single dose after 24 hrs; assay type: ADME, organism-based; conditions: read-out: Drug recovery
# [4] = Drug recovery in healthy human urine at 1500 mg, iv infusion for 1 hr as single dose after 48 hrs; assay type: ADME, organism-based; conditions: read-out: Drug recovery
# [5] = Drug metabolism in cynomolgus monkey liver S9 fraction assessed as (S)-3-(3-(aminomethyl)-1-hydroxy-1,3-dihydrobenzo[c][1,2]oxaborol-7-yloxy)propanoicacid formation at 50 to 500 uM after 3 hrs by liquid scintillation counting in presence of NADPH regeneration system; assay type: ADME, subcellular, Macaca fascicularis; conditions: s9, 3 h
# Plasma = assay: Clearance in healthy human plasma assessed as radioactivity at 1500 mg, iv infusion for 1 hr as single dose; assay type: ADME, organism-based; conditions: in vivo; procedure, shortened: as §1
# [6] = Total drug recovery in healthy human at 1500 mg, iv infusion for 1 hr as single dose after 24 hrs; assay type: ADME, organism-based; conditions: in vivo, read-out: Drug recovery
# Procedure, shortened: (§2)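 Six healthy adult males, fasted ≥10 h, got one 1500 mg [14C]GSK2251052 dose ([…], 0.56 MBq) as a constant-rate 1-h IV infusion in 0.9% NaCl. Urine was collected at 0–6, 6–12 and 12–24 h, then in 24-h blocks to 336 h; feces in 24-h blocks. Urine was counted directly by LSC; feces were homogenized and combusted in duplicate before LSC. Cumulative recovery is given as mean % of dose.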
# [7] = Total drug recovery in healthy human at 1500 mg, iv infusion for 1 hr as single dose after 192 hrs; assay type: ADME, organism-based; conditions: in vivo, read-out: Drug recovery
# [8] = Total drug recovery in healthy human at 1500 mg, iv infusion for 1 hr as single dose after 216 hrs; assay type: ADME, organism-based; conditions: in vivo, read-out: Drug recovery; procedure, shortened: as §2
# [9] = Total drug recovery in healthy human at 1500 mg, iv infusion for 1 hr as single dose after 264 hrs; assay type: ADME, organism-based; conditions: in vivo, read-out: Drug recovery; procedure, shortened: as §2
# [10] = Total drug recovery in healthy human at 1500 mg, iv infusion for 1 hr as single dose after 312 hrs; assay type: ADME, organism-based; conditions: in vivo, read-out: Drug recovery; procedure, shortened: as §2
# [11] = Total drug recovery in healthy human at 1500 mg, iv infusion for 1 hr as single dose after 336 hrs; assay type: ADME, organism-based; conditions: in vivo, read-out: Drug recovery; procedure, shortened: as §2
# Homo sapiens = assay: Toxicity in healthy human assessed as mortality at 1500 mg, iv infusion for 1 hr as single dose; assay type: organism-based; conditions: in vivo
# Procedure, shortened: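 Single-center, open-label phase I study in six healthy adult males, fasted ≥10 h. Each got one 1500 mg [14C]GSK2251052 dose as a constant-rate 1-h IV infusion. Safety was monitored throughout, with follow-up for at least 336 h after dosing.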
# [12] = Drug metabolism in healthy human urine assessed as (S)-3-(3-(acetamidomethyl)-1-hydroxy-1,3-dihydrobenzo[c][1,2]oxaborol-7-yloxy)propanoicacid formation at 1500 mg, iv infusion for 1 hr as single dose by mass spectrometry; assay type: ADME, organism-based; conditions: in vivo
# Procedure, shortened: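 Urine was collected through 336 h after a 1500 mg [14C] i.v. 1-h infusion to six men. Samples were pooled by weight (0–120 h per subject; 120–336 h composite) and centrifuged. Profiling used HPLC (Atlantis T3, ammonium acetate pH 4.5/methanol, 30°C) with fraction radioactivity counting. Identity came from Orbitrap positive-ion accurate mass. Values were given as % dose, corrected for recovery.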
# [13] = Drug metabolism in cynomolgus monkey lung S9 fraction assessed as (S)-3-(3-(aminomethyl)-1-hydroxy-1,3-dihydrobenzo[c][1,2]oxaborol-7-yloxy)propanoicacid formation at 50 to 500 uM after 3 hrs by liquid scintillation counting in presence of NADPH regeneration system; assay type: ADME, Macaca fascicularis; conditions: s9, 3 h
# Liver microsome [14] = assay: Drug metabolism in human liver microsomes assessed as (S)-3-(3-(aminomethyl)-1-hydroxy-1,3-dihydrobenzo[c][1,2]oxaborol-7-yloxy)propanoicacid formation at 50 to 500 uM after 3 hrs by liquid scintillation counting in presence of NADPH regeneration system; assay type: ADME
# [15] = Drug metabolism in cynomolgus monkey lung S9 fraction assessed as (S)-3-(3-(aminomethyl)-1-hydroxy-1,3-dihydrobenzo[c][1,2]oxaborol-7-yloxy)propanoicacid formation at 50 to 500 uM after 3 hrs by liquid scintillation counting in presence of NAD+; assay type: ADME, Macaca fascicularis; conditions: s9, 3 h
# Procedure, shortened: (§3)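 [14C]GSK2251052 was incubated in triplicate for 1 or 3 h at 37°C with 4 mg/ml S9 (monkey liver, lung or kidney; human liver), liver cytosol or liver microsomes and 7.5 mM NAD+. Buffer was pyrophosphate at pH 7.4, 8.4 or 8.8. Controls lacked cofactor or enzyme. Reactions were quenched with acetonitrile, counted by LSC, and pooled for radio-HPLC.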
# Liver cytosol = assay: Drug metabolism in human liver cytosol assessed as (S)-3-(3-(aminomethyl)-1-hydroxy-1,3-dihydrobenzo[c][1,2]oxaborol-7-yloxy)propanoicacid formation at 50 to 500 uM after 3 hrs by liquid scintillation counting in presence of NAD+; assay type: ADME; procedure, shortened: as §3
# [16] = Drug recovery in healthy human urine at 1500 mg, iv infusion for 1 hr as single dose after 216 hrs; assay type: ADME, organism-based; conditions: read-out: Drug recovery
# [17] = Drug recovery in healthy human urine at 1500 mg, iv infusion for 1 hr as single dose after 240 hrs; assay type: ADME, organism-based; conditions: read-out: Drug recovery
# [18] = Drug recovery in healthy human urine at 1500 mg, iv infusion for 1 hr as single dose after 288 hrs; assay type: ADME, organism-based; conditions: read-out: Drug recovery
# [19] = Drug recovery in healthy human urine at 1500 mg, iv infusion for 1 hr as single dose after 312 hrs; assay type: ADME, organism-based; conditions: read-out: Drug recovery
# [20] = Drug recovery in healthy human urine at 1500 mg, iv infusion for 1 hr as single dose after 336 hrs; assay type: ADME, organism-based; conditions: read-out: Drug recovery
# [21] = Drug recovery in healthy human feces at 1500 mg, iv infusion for 1 hr as single dose after 48 hrs; assay type: ADME, organism-based; conditions: read-out: Drug recovery
# Liver microsome [22] = assay: Drug metabolism in human liver microsomes assessed as (S)-3-(3-(aminomethyl)-1-hydroxy-1,3-dihydrobenzo[c][1,2]oxaborol-7-yloxy)propanoicacid formation at 50 to 500 uM after 3 hrs by liquid scintillation counting in presence of NAD+; assay type: ADME; procedure, shortened: as §3
# [23] = Drug metabolism in cynomolgus monkey cytosol assessed as (S)-3-(3-(aminomethyl)-1-hydroxy-1,3-dihydrobenzo[c][1,2]oxaborol-7-yloxy)propanoicacid formation at 50 to 500 uM after 3 hrs by liquid scintillation counting in presence of NAD+ and ADH inhibitor 4-MP; assay type: ADME, Macaca fascicularis, Liver
# Procedure, shortened: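 NAD+ (7.5 mM) incubations of [14C]GSK2251052 with 4 mg/ml monkey liver cytosol or liver S9 in pyrophosphate buffer included 4-MP at 0.6 mM final. Incubations ran in triplicate at 37°C. Extracts were counted by LSC and pooled for radio-HPLC.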
smiles,measurement,setting,value
Cl.N[14CH2][C@H]1OB(O)c2c(OCCCO)cccc21,AUCt,Blood [1],141 µg·h/mL
same,AUC,Blood [2],193 µg·h/mL
same,dose excreted at 24 h,[3],51.2%
same,dose excreted at 48 h,[4],69.2%
same,Drug metabolism,[5],metabolite_not_detected
same,CL,Plasma,7.7 L/h
same,dose excreted at 24 h,[6],51.3%
same,dose excreted at 192 h,[7],95%
same,dose excreted at 216 h,[8],95.8%
same,dose excreted at 264 h,[9],97%
same,dose excreted at 312 h,[10],97.8%
same,dose excreted at 336 h,[11],98.2%
same,Activity,Homo sapiens,Non-toxic
same,Drug recovery,[12],metabolite_detected
same,Drug metabolism,[13],metabolite_not_detected
same,Drug metabolism,Liver microsome [14],metabolite_not_detected
same,Drug metabolism,[15],metabolite_not_detected
same,Drug metabolism,Liver cytosol,metabolite_not_detected
same,dose excreted at 216 h,[16],88.2%
same,dose excreted at 240 h,[17],88.8%
same,dose excreted at 288 h,[18],89.8%
same,dose excreted at 312 h,[19],90.2%
same,dose excreted at 336 h,[20],90.5%
same,dose excreted at 48 h,[21],1.3%
same,Drug metabolism,Liver microsome [22],metabolite_not_detected
same,Drug metabolism,[23],metabolite_not_detected
